Test results reported in article PMC9200056 (Chemical Science, 2022).
One block for each substance: values may come before it. Non-standard residues stand in square brackets, D forms with d. *: point of attachment. 1Nal = N[C@@H](Cc1cccc2ccccc12)C(=O)O; ACC = NC(=O)Cc1cc(=O)oc2cc(N*)ccc12; Igl = N[C@H](C(=O)O)C1Cc2ccccc2C1; hArg = N=C(N)NCCCC[C@H](N)C(=O)O; Dab = NCC[C@H](N)C(=O)O; Cbz = O=C(OCc1ccccc1)*

Assays:
Format in all cases: biochemical
thrombin [1] = target: T1, thrombin (Homo sapiens, UniProt P00734); assay: Inhibition kinetics; conditions: ratio of kobs/I values
fXa (factor Xa) [2] = target: T2, fXa (factor Xa) (Homo sapiens, UniProt P00742); assay: Substrate kinetics
How it was run: (§1)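 Purified plasma-derived human enzymes were preincubated 15 min at 37 °C in Tris/NaCl/CaCl2 buffer, pH 7.4. They were added to eight serially diluted ACC substrate concentrations (4.68 nM–741 μM overall). ACC release was followed at 355/460 nm for 30 min at 37 °C to derive kcat, KM and kcat/KM; at least duplicate runs were averaged.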

fXa (factor Xa) [3] = target: T2, fXa (factor Xa); assay: Initial substrate screening; conditions: 1 μM substrate, relative to SMX15
How it was run: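 ACC fluorogenic substrates at 1 μM final, from 10 mM stocks diluted 100-fold in DMSO. fXa (7–100 nM, set per substrate for adequate signal) preincubated 15 min at 37 °C in 20 mM Tris, 150 mM NaCl, 5 mM CaCl2, pH 7.4. Hydrolysis read for 30 min at 37 °C (ex 355, em 460 nm). Linear-phase RFU s−1 normalised to equal enzyme activity, averaged over at least two repeats.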

[4] = target: APC (activated protein C) (Homo sapiens, UniProt P04070); assay: Initial substrate screening; conditions: for increase in activity on exchanging L-Nle(O-Bzl) (SMA4) at P3: initial screening, 1 μM substrate, relative to SMA4
How it was run: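 Plasma-derived human APC (thrombin–thrombomodulin-activated) was preincubated 15 min at 37 °C in Tris/NaCl/CaCl2 buffer, pH 7.4, then added to ACC substrates at 1 μM final. Final APC was 50–90 nM, chosen per substrate set. ACC release was read at 355/460 nm for 30 min. Rates (RFU s−1) came from the linear portion and were adjusted to equal enzyme activity; at least 2 repeats were averaged.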

thrombin in human plasma = assay: Thrombin labeling by fluorescent ABP in human plasma; conditions: EDTA plasma diluted 7.5 times, probe 20 μM, 60 min, 37 °C; SDS–PAGE
How it was run: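 Human plasma from EDTA-anticoagulated whole blood, diluted 7.5-fold in Tris/NaCl/5 mM CaCl2 buffer, pH 7.4, incubated 1:1 with thrombin-directed Cy7 probe (1–20 μM) for 60 min at 37 °C. Reduced in SDS/DTT at 95 °C, run on 12% SDS–PAGE and blotted. Sheep anti-fII for 7 h, then Alexa 680 secondary. Cy7 imaged at 784 nm, antibody at 658 nm. At least 3 replicates.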

APC in human plasma = assay: APC labeling by fluorescent ABP in human plasma; conditions: EDTA plasma diluted 7.5 times, probe 20 μM, 60 min, 37 °C; SDS–PAGE
How it was run: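 Human plasma from EDTA-anticoagulated whole blood, diluted 7.5-fold in 20 mM Tris, 150 mM NaCl, 5 mM CaCl2, pH 7.4, mixed 1:1 with APC-directed Cy5 probe (1–20 μM), 60 min, 37 °C. SDS/DTT reduction at 95 °C for 5 min, then 12% SDS–PAGE and nitrocellulose blot. Chicken anti-protein C for 7 h, then Alexa 488 secondary. Cy5 imaged at 658 nm, antibody at 488 nm. At least 3 replicates.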

thrombin [5] = target: T1, thrombin; assay: Substrate kinetics; conditions: ratio of kcat/KM values
How it was run: as §1

fXa (factor Xa) [6] = target: T2, fXa (factor Xa); assay: Inhibition kinetics; conditions: ratio of kobs/I values

T2 sequence (P00742 235-488 limits assumed): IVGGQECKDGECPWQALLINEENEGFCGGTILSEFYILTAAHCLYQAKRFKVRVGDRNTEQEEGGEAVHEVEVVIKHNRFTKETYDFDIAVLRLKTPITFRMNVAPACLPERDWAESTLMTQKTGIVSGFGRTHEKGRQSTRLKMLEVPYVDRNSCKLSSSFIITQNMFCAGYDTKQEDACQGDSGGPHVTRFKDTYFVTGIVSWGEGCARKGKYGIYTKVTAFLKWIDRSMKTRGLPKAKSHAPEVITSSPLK
T2 sequence (P00742 41-179 partner limits assumed): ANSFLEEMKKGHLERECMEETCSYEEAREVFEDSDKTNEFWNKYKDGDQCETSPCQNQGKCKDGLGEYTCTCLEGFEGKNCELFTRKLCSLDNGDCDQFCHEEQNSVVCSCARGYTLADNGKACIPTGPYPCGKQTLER
Chain of APC (activated protein C) (P04070 212-461 limits assumed): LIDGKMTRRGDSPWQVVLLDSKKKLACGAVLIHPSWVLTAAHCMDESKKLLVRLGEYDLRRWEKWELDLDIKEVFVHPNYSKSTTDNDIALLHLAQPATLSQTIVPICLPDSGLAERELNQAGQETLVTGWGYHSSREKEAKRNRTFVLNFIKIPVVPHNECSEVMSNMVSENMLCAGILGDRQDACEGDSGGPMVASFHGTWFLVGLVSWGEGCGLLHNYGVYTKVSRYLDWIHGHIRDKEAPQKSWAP
Chain of APC (activated protein C) (P04070 43-197 partner limits assumed): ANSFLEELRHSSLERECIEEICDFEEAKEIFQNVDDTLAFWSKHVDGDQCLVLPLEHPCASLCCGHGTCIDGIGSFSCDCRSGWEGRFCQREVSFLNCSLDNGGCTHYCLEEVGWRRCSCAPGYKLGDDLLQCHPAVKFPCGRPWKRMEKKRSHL

kobs/I selectivity: thrombin inhibition more rapid than APC (thrombin [1]): 348 fold
kobs/I selectivity: thrombin inhibition more rapid than fXa (thrombin [1]): 2087 fold
Substance: Ac–hCha–Cys(MeBzl)–Pip–Arg^P(OPh)2 [I-SMII22]

Substance: Ac-[dP][hArg][1Nal]R-{ACC} (SMILES CC(=O)N1CCC[C@@H]1C(=O)N[C@@H](CCCCNC(=N)N)C(=O)N[C@@H](Cc1cccc2ccccc12)C(=O)N[C@@H](CCCNC(=N)N)C(=O)Nc1ccc2c(CC(N)=O)cc(=O)oc2c1) [SMX15]
times more hydrolyzed by fXa than by thrombin (fXa (factor Xa) [2]; ratio of kcat/KM values): 358 times

Substance: Ac-Gln-hArg-1-Nal-Arg-AC C [SMX14]
change of overall activity on replacing D-Pro (SMX15) at P4 (fXa (factor Xa) [3]): only a slight decrease in the overall activity

increase in activity on exchanging L-Nle(O-Bzl) (SMA4) at P3 [4]: 13 fold
Substance: Ac-Lys-Dab(Z )-Lys(2-Cl-Z)-Arg-AC C [SMA1]

Substance: Cy7–6-Ahx–hCha–Cys(MeBzl)–Pip–Arg^P(OPh)2 [P-SMII222]
selectivity of thrombin labeling in human plasma at 20 μM probe (thrombin in human plasma): selectivity was maintained with thrombin labeling

Substance: Ac-K[Dab](Cbz)[Igl]R-{ACC} (SMILES CC(=O)N[C@@H](CCCCN)C(=O)N[C@@H](CCNC(=O)OCc1ccccc1)C(=O)N[C@H](C(=O)N[C@@H](CCCNC(=N)N)C(=O)Nc1ccc2c(CC(N)=O)cc(=O)oc2c1)C1Cc2ccccc2C1) [SMA5]
cleaved more efficiently than the best natural substrate (SMA54) ([4]; relative to SMA54): approximately 50 fold

increase in activity on exchanging L-Nle(O-Bzl) (SMA4) at P3 [4]: 22 fold
Substance: Ac-Lys-Agp-Lys(2-Cl-Z)-Arg-AC C [SMA2]

Substance: Cy5–6-Ahx–Lys–Dab(Z)–Lys–Arg^P(OPh)2 [P-SMA172]
off-target labeling in human plasma at 20 μM probe (APC in human plasma): only minor additional labeling between 25 and 35 kDa

Substance: Ac-M[hArg][1Nal]R-{ACC} (SMILES CSCC[C@H](NC(C)=O)C(=O)N[C@@H](CCCCNC(=N)N)C(=O)N[C@@H](Cc1cccc2ccccc12)C(=O)N[C@@H](CCCNC(=N)N)C(=O)Nc1ccc2c(CC(N)=O)cc(=O)oc2c1) [SMX61]
increase of the kcat/KM value on exchanging D-Pro at P4 (SMX15) for L-Met (fXa (factor Xa) [2]; fXa, relative to SMX15): 55%

Substance: Ac–hCha–Cys(MeBzl)–Pip–Arg–ACC [SMII22]
kcat/KM selectivity for thrombin over APC (thrombin [5]): 3383 fold
kcat/KM selectivity for thrombin over fXa (thrombin [5]): 162 fold

inhibition of APC less efficient than fXa (fXa (factor Xa) [6]): 75 fold
Substance: Cy3–6-Ahx–DPro–hArg–1-Nal–Arg^P(OPh)2 [P-SMX152]

Substance: Ac-Arg(NO2)-hArg-1-Nal-Arg-AC C [SMX13]
change of overall activity on replacing D-Pro (SMX15) at P4 (fXa (factor Xa) [3]): only a slight decrease in the overall activity

increase in activity on exchanging L-Nle(O-Bzl) (SMA4) at P3 [4]: 5.5 fold
Substance: Ac-Lys-Glu(Bzl)-Lys(2-Cl-Z)-Arg-AC C [SMA3]
